# From PubChem
# Only some compounds are listed: those with a hit (about 1.3% of all), similar ones and a draw of the others.
# S100A4 MyoIIA = S100A4-myosin IIA interaction inhibition. hit rate 0.14% among 360,000. AID 652163. S100A4/TAMRA-MyoIIA peptide fluorescence polarization. P26447. inhibition, % at 10.7 µM;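 active = mean inhibition of at least 70% across replicates, with every replicate also reaching that level; inconclusive = mean inhibition reaches 70% but some replicates fall short; inactive = mean inhibition below 70%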
#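 Compound dosing: one dose per compound; test system: human S100A4 monomer with TAMRA-labelled myosin IIA peptide; probe or stimulus: TAMRA-labelled myosin IIA heavy-chain peptide probe, 5 nM; medium: HEPES buffer with Ca2+, pH 7.2; schedule: 5 min incubation before reading; benchmarks: neutral control DMSO, positive control TFP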
# RAD52 inh = blocks human RAD52 DNA annealing. recombinant RAD52 DNA annealing, FRET fluorescence. hit rate 0.46% among 360,000. P43351. inhibition, % at 18.7 µM. AID 651710;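 active = every replicate showing at least 50% inhibition; inconclusive = mean inhibition at least 50% but not in every replicate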
# Target sequence (P43351 whole entry, looked up): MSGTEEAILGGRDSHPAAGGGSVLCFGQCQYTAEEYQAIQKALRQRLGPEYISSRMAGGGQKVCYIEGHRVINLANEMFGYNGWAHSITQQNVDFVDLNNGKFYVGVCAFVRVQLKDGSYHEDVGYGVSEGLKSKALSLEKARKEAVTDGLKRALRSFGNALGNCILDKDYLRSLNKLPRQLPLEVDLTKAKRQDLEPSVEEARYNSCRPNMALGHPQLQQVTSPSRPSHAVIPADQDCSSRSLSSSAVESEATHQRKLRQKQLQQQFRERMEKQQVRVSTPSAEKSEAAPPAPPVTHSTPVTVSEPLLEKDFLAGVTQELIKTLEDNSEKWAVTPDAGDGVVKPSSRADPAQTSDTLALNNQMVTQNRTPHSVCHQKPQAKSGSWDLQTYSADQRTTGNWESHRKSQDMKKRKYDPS
# MLL AF4-AF9 inh = blocks AF4 peptide binding to human AF9 | AlphaScreen, biotin-AF4 peptide binding to FLAG-AF9 | inhibition, % at 10 µM | hit rate 0.47% among 350,000 | AID 651704;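 active = every replicate reaching a set inhibition limit, whatever the replicate mean, cut at about 25% in these data; inconclusive = mean inhibition reaches that limit but some replicates miss it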;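 also: 0% = plate neutral control median and 100% = total signal loss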
# GSIS activator = GLuc luminescence reporter in INS-1E cells, primary screen for activators of glucose-dependent secretion of insulin; INS-1E GLuc reporter insulin secretion, 2-3 h; activation, % at 16.6 µM; hit rate 0.61% among 370,000; AID 743287;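 active = lowest replicate activation of at least 40%, so every replicate reaches that level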;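 also: 0% = median of neutral control wells and 100% = median of IBMX positive control wells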
# RAD54 branch = inhibitors of human RAD54 branch migration | inhibition, % at 10.4 µM | RAD54 Holliday junction branch migration, FAM/BHQ fluorescence | hit rate 0.14% among 360,000 | AID 602329 | Q92698;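 active = mean normalized replicate activity at least 40 and at least half of replicates scoring 40 or more; inconclusive = only one of the two criteria met; inactive = mean below 40 and under half of replicates reaching 40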;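 also: 0% = median of neutral control wells and 100% = median of positive control wells; inhibitors cause a drop in the FAM fluorescence signal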
# An asterisk follows results filed as active; ? = inconclusive; · = no result given.
SMILES,S100A4 MyoIIA,RAD52 inh,MLL AF4-AF9 inh,GSIS activator,RAD54 branch
COc1ccc(S(=O)(=O)Nc2ccc3c(c2)C(=O)N([C@H](C)CO)C[C@H](C)[C@@H](CN(C)CC2CC2)OCCCC[C@H](C)O3)cc1,8,24,-5,-5,4
N#Cc1cccc(-c2ccc(C3[C@H]4CNC[C@@H]3N4S(=O)(=O)c3ccc(F)cc3)cc2)c1 (some centres undefined),-3,28,-2,-11,·
Cc1noc(C)c1S(=O)(=O)Nc1ccc2c(c1)CC(=O)N([C@H](C)CO)C[C@H](C)[C@H](CN(C)S(=O)(=O)c1c(C)noc1C)O2,0,3,-2,17,3
COc1ccc(NC(=O)c2ccc(NC(=O)c3ccncc3)cc2)cc1,-10,-5,31*,18,-5
c1ccc(-c2nnc(-c3ccccc3)nn2)cc1,-6,-11,4,13,-13
CC(C)NC(=O)Nc1ccc2c(c1)C(=O)N([C@@H](C)CO)C[C@@H](C)[C@H](CN(C)S(=O)(=O)c1ccc(F)cc1)OCCCC[C@@H](C)O2,-7,16,0,-2,-2
CNC(=O)CSc1nc2cccnc2n1-c1ccc(F)cc1,3,3,0,78*,-3
COc1cccc(-n2c(=O)c3ccccc3n(CC(=O)NCC3CCCO3)c2=O)c1 (centres undefined),-3,-2,0,75*,-5
C[C@@H]1CN([C@@H](C)CO)C(=O)c2cc(C#Cc3ccc(F)cc3)cnc2O[C@H]1CN(C)CC1CCOCC1,-5,-4,7,-1,2
COC(=O)c1cc2ccccc2c([N+](=O)[O-])c1O,5,-14,-4,55*,-2
CO[C@@H]1CN(C)C(=O)c2cc(NC(=O)Nc3cc(Cl)cc(Cl)c3)ccc2OC[C@H](C)NC[C@H]1C,·,57*,·,10,·
CCN1CCN(Cc2ccc(NC(=O)c3cc(NC(=O)c4ccc5n[nH]nc5c4)cc(OC)c3)cc2C(F)(F)F)CC1,-5,-6,5,17,3
O=C(CC(NC(=O)c1ccccc1)c1ccccc1)Nc1cccc2ccccc12 (centres undefined),·,·,·,95*,2
O=C(Nc1cccc(C(F)(F)F)c1)c1csc([C@@H]2O[C@H](CO)[C@@H](O)[C@H]2O)n1,-4,-12,-5,80*,-8
N#CN=CN1CC=C(c2ccc(Cl)cc2)CC1,-12,-2,0,67*,·
CCCCCCCCN1C(=O)[C@H](CC(=O)N2CCCCC2)C[C@@]2(C(=O)OC)CCCCC=C12,-5,-11,-5,47*,·
CCOC(=O)c1c(C)[nH]c(C(=O)COC(=O)c2cnccn2)c1C,-3,-24,-1,70*,6
COc1ccc(Cc2nnc(NC(=O)Cc3cccs3)s2)cc1OC,·,·,·,153*,-4
C/C=C/c1ccc([C@@H]2[C@H](CO)N3C(=O)CN(Cc4ccc(C)cc4)C[C@@H]23)cc1,2,2,6,-3,·
CC(=O)c1cc(F)c(N2CCCCCC2)cc1C,·,·,·,·,8
N#Cc1ccc(C(=O)NCC(c2ccco2)N2CCCC2)cc1 (centres undefined),·,·,·,7,-1
COc1ccc2c3c(n(C)c2c1)[C@H](CO)N(C(=O)c1ccccc1)CC31CCN(CC2CC2)CC1,-3,12,-1,6,·
C=CCn1cc(C(=O)N2CCN(CC)CC2)c(=O)c2cc(S(=O)(=O)N(CC)CC)ccc21,1,-6,45*,-3,-6
C[C@@H]1CCCCO[C@H](CN(C)Cc2ccc3c(c2)OCO3)[C@H](C)CN([C@@H](C)CO)C(=O)c2cc(NC(=O)Nc3ccc4c(c3)OCO4)ccc2O1,-13,37,27*,-18,3
COc1nc(-c2ccccc2)c2cc(C)ccc2n1,3,-1,3,72*,8
OC[C@@H]1[C@H](c2ccc(C#Cc3cccnc3)cc2)[C@H]2CN(Cc3ccccc3F)CCCCN12,1,54*,10,-19,3
CCOCCCNC(=O)Cn1nc(-c2ccc(OC)c(OC)c2)ccc1=O,-1,-10,0,17,2
Cc1ccc(-c2ccccc2[C@H]2[C@@H](CO)N(S(C)(=O)=O)[C@H]2C#N)cc1,-5,101*,-1,1,·
O=[N+]([O-])c1ccccc1S(=O)(=O)Nc1cccc(-c2ccc3nncn3n2)c1,-23,-1,0,89*,-17
